NS3 helicase inh: inhibitors of HCV NS3 helicase, primary screen, biochemical, Cy5 molecular beacon fluorescence; Hepatitis C virus NS3 helicase; NS3 helicase DNA unwinding; inhibition, % at 10.9 µM; 290,000 compounds, 0.56% hits;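 active means inhibition above the mean of all tested compounds plus 3 SD, set per campaign, cut at about 35% in these data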;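 further: 0% = DMSO wells and 100% = thioflavine S control wells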
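System: HCV NS3 helicase fragment; control set: DMSO and thioflavine S; technique: Cy5 fluorescence at 0 and 60 min, beacon hairpin quenching; reagent: beacon DNA duplex substrate plus ATP; replicates: singlicate; schedule: 1 h reaction at 25 °C, ATP-initiated; medium: MOPS buffer pH 6.5 with MgCl2, DTT, Tween20, BSA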
GPR7 antagonist: GPR7 receptor antagonists, primary screen, cell-based, fluorescence, single concentration | Neuropeptides B/W receptor type 1 (Homo sapiens), P48145 | GPR7-expressing cells, fluorescence antagonist assay | inhibition, % at 4.4 µM | 290,000 compounds, 1.1% hits; in the data active means inhibition above about 16%, passing the limit was not always enough;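 further: cells stimulated with the agonist NPW; 0% = agonist with vehicle and 100% = vehicle without agonist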
pCIP destab: p/CIP-EGFP fusion destabilizers, primary screen, fluorescence, F442A cells; AID 1984, 2009; 16 h; Q05BA5; 290,000 compounds, 0.01% hits; decrease of EGFP signal, % at 10 µM;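 active means EGFP signal decrease of at least 30% at 10 µM or well 3 SD below plate mean, unless failing retest; inactive means the rest, including hits failing retest or dose response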
Target sequence (Q05BA5 1-1403): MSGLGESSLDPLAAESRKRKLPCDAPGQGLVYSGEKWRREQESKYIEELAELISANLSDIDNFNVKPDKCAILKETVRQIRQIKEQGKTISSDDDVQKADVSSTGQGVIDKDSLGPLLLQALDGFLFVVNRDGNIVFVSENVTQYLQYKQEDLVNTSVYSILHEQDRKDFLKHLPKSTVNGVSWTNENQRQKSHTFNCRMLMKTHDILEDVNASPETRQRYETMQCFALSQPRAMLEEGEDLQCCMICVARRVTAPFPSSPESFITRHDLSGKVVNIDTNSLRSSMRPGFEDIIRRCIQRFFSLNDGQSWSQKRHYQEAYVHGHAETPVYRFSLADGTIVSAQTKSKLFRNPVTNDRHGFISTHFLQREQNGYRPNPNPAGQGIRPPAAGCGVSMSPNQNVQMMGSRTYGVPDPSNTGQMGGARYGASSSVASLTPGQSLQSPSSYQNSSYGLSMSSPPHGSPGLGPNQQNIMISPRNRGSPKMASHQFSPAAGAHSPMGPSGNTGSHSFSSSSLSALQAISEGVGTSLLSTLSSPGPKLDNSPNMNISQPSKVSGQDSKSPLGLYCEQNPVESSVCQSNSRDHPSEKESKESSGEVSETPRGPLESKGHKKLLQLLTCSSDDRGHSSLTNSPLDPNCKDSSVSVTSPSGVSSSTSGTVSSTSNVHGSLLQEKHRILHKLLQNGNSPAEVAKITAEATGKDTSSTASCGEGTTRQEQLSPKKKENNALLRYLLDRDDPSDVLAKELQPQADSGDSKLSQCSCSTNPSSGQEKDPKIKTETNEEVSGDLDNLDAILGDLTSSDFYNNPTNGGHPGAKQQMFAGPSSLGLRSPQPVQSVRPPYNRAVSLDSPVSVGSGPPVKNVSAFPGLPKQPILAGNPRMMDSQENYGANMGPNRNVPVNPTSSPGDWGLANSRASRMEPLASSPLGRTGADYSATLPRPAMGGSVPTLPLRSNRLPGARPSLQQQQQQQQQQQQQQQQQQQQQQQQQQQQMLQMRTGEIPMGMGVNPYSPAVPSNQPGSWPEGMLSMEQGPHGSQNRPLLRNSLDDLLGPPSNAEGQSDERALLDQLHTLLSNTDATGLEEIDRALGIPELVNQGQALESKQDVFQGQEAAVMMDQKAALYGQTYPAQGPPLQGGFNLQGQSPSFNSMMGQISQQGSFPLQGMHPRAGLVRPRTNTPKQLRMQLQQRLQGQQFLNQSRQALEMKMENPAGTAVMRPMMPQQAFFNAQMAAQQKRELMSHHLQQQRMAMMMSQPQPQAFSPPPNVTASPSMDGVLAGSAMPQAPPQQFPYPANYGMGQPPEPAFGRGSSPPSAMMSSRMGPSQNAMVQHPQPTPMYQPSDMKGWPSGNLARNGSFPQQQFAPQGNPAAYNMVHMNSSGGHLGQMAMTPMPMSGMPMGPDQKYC
HCV core dimer: inhibitors of HCV core protein dimerization, primary screen, biochemical, TR-FRET, high-throughput; TR-FRET GST/Flag-core106 dimerization, 1536-well; inhibition, % at 5 µM; 300,000 compounds, 0.33% hits;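 active means inhibition above the mean of all tested compounds plus 3 SD, set per screening campaign, cut at about 45% in these data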
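System – GST-tagged and Flag-tagged HCV core protein residues 1-106 · Repeats – one well for each compound · Technique – TR-FRET 671 and 617 nm emission · Doses – one concentration, 5 µM, in 0.5% DMSO · Times – 4 h, 22.5 °C incubation · Also added – Eu donor and XL665 acceptor anti-tag antibodies · Measure – percent inhibition of core106 dimerization signal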
DNA FID counter-1: compounds displacing fluorescent DNA intercalator, primary screen, artefact control for HCV NS3 helicase inhibitor project, biochemical, FID fluorescence. 290,000 compounds, 0.17% hits. AID 1845, 2009. inhibition, % at 7.9 µM. DNA fluorescent intercalator displacement;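 further: 0% = vehicle and 100% = reference compound; higher means more ethidium bromide displaced from hairpin DNA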
NS3 hel confirm: HCV NS3 helicase inhibitors, retest, confirmation, biochemical, Cy5 molecular beacon fluorescence, triplicate; shares compounds with NS3 helicase inh; NS3 helicase DNA unwinding; inhibition, % at 10.9 µM; 1,600 compounds, 31% hits; AID 1943, 2009;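 active means inhibition above the mean of all tested compounds plus 3 SD, cutoff set per campaign, cut at about 36% in these data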
DNA FID counter-2: compounds displacing fluorescent DNA intercalator, artefact control for HCV NS3 helicase inhibitor project, biochemical, FID fluorescence, triplicate. shares compounds with NS3 helicase inh. DNA fluorescent intercalator displacement. inhibition, % at 7.9 µM. 1,600 compounds, 4% hits. AID 1945, 2009;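 further: 0% = vehicle and 100% = reference compound; higher means more displacement of ethidium bromide from the DNA hairpin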
* hit, by the source's call; . = no result shown. An excerpt weighted towards active compounds, which were near 1.9% of everything screened. Unless noted, no stated cut-off is given here; in the data, active means inhibition above about 37%; inactive means the rest.

SMILES | NS3 helicase inh | GPR7 antagonist | pCIP destab | HCV core dimer | DNA FID counter-1 | NS3 hel confirm | DNA FID counter-2
Cn1cccc1Cc1nnc(SCC(=O)NCc2ccco2)n1-c1ccc(F)cc1 | 39* | -6 | -8 | -3 | -41 | -16 | -46
NC(=O)N=Nc1c(O)n(Cc2ccccc2)c2ccc(Br)cc12 | -2 | -19 | 3 | . | -25 | . | .
Cc1ccc(S(=O)(=O)c2nc(-c3ccco3)oc2SC(C)C)cc1 | 3 | -1 | -14 | 11 | -33 | . | .
COCCNc1nc2c(-c3cccc(C(F)(F)F)c3)nnn2c2ccccc12 | 5 | 8 | -7 | 0 | -2 | . | .
C/C(CC(=O)Nc1ccc(Cl)cc1Cl)=N\NC(=O)c1cnccn1 | 2 | -16 | -11 | -6 | -10 | . | .
CCCCOc1ccc(C(=O)Nc2ccc(S(=O)(=O)Nc3onc(C)c3C)cc2)cc1 | 40* | -18 | -22 | 19 | -15 | 54* | -21
Cc1cccc(OCC(=O)Nc2nnc(-c3ccco3)s2)c1 | 41* | 14 | -4 | 4 | -6 | -17 | 2
CCOc1ccc(CN(C)C(=O)CNC(=O)C2CCCCC2)cc1OC | -2 | -10 | -6 | 9 | -22 | . | .
CCCCN(C(=O)Cn1nnc2ccccc21)C(C(=O)NCCOC)c1cccs1 (configuration not stated) | 21 | 2 | -7 | -1 | -33 | . | .
CCC(C)(C(=O)NC1CCCCC1)N(Cc1ccco1)C(=O)c1ccccn1 (configuration not stated) | 1 | 3 | -4 | -2 | -12 | . | .
O=C(Nc1cc(S(=O)(=O)Nc2ccc(Cl)cc2)ccc1O)c1ccc(S(=O)(=O)N2CCCCCC2)cc1 | 45* | 2 | -23 | 24 | -6 | -26 | 3
N#Cc1c(-c2cccs2)nc(SCc2ccc(Cl)cc2)[nH]c1=O | 48* | -4 | -12 | . | 6 | 60* | 35
Cc1ccc(-c2csc(NC(=O)c3ccccc3Cl)c2C(=O)O)cc1 | 39* | 25 | -3 | 15 | -9 | 77* | 7
NS(=O)(=O)c1ccc(CCNC(=O)c2cc3ccccc3s2)cc1 | 51* | -2 | -5 | -17 | -23 | -3 | -6
Nc1c(O)ccc2c1C(=O)c1ccccc1C2=O | 43* | -6 | 3 | -155 | 18 | 11 | 27
Cc1ccc(-c2csc(/C(C#N)=C(\O)CN3CCN(C(=O)c4ccco4)CC3)n2)cc1 | 37* | 10 | 4 | 6 | -17 | 42* | -14
Cc1cc(NC(=O)COC(=O)CCNS(=O)(=O)c2c(Cl)cccc2Cl)no1 | 6 | -1 | 3 | 0 | -6 | . | .
CCN(CC)c1ccc(/C=C(\C#N)c2nc(-c3cccs3)c(NC(C)=O)s2)cc1 | 45* | 4 | -738 | . | -14 | -15 | 14
Cc1cc(O)c(C(=O)/C=C/c2ccccc2)c(=O)o1 | 43* | 19 | -3 | . | -37 | -11 | 2
Cc1ccc(C(OCC(O)CNC(CO)C(O)c2ccc([N+](=O)[O-])cc2)c2ccccc2)cc1 (configuration not stated) | -79 | 33 | -8 | -10 | 19 | . | .
CCOc1ccc(-n2c(SCC(=O)O)nc3sc4c(c3c2=O)CCCC4)cc1 | 20 | -20 | -6 | 4 | -25 | . | .
Cc1cc(C)nc(NC(=S)Nc2cccc(F)c2)c1 | -2 | -23 | -1 | 6 | -9 | . | .
CN(C)c1ccc(N=C/C=C2/N(C)c3ccccc3C2(C)C)cc1 | 36* | -2 | -15 | . | -3 | -13 | 42*
CN(C)Cc1cccc([N+](=O)[O-])c1O | 4 | -5 | -5 | 1 | 1 | . | .

Screens: PubChem, several laboratories
